The source of these data is publication PMC10670441 (ACS chemical neuroscience, 2023).

Assay [1] has as its target human dopamine transporter (hDAT) (Homo sapiens, UniProt Q01959). The assay can be described thus: Inhibition of APP+ uptake in hDAT-expressing HEK293 cells. It counts as cell-based. Conditions: for DAT Selectivity: SERT IC50 value ÷ DAT IC50 value; for IC50: hDAT, inhibition of APP+ (3 μM) uptake. Summed up: (§1)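 Flp-In T-REx HEK293 lines stably carrying hDAT or hSERT, DsRED-transfected, doxycycline-induced (1μg/mL) for three days. Under perfusion in pH 7.3 HEPES-glucose buffer: 10 s buffer, 40 s compound, 30 s APP⁺ (3 μM hDAT; 5 μM hSERT) plus compound. Imaging at ex 460/em 535/50 nm. End-point fluorescence averaged over 30–60 cells per well, one concentration per well, normalised to compound-free wells (≥4 wells/concentration). Dose-response inhibition fit gives IC50.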

For assay [2], the target named is human serotonin transporter (hSERT) (Homo sapiens, UniProt P31645). The assay can be described thus: Inhibition of APP+ uptake in hSERT-expressing HEK293 cells. The note with it: inhibition of APP+ (5 μM) uptake. Format: cell-based. Summed up: as §1
human serotonin transporter (hSERT), sequence (P31645 whole entry): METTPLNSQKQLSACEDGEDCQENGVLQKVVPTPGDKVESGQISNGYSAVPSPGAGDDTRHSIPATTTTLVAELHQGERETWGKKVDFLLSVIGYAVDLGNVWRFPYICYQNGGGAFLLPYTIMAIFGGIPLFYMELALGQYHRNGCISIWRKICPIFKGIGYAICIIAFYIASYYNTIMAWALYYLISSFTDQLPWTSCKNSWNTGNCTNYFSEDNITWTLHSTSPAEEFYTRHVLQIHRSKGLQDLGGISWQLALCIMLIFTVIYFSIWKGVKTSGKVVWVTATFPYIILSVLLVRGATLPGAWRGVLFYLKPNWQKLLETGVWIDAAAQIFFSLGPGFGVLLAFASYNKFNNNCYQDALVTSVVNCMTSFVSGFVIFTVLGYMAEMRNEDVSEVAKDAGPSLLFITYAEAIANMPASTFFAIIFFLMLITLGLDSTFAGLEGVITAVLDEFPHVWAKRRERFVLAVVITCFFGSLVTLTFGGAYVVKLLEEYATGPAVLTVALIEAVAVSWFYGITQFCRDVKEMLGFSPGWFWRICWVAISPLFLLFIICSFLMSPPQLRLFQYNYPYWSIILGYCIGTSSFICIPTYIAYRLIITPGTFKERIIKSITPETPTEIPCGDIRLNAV
The test system of assay [3] is DAT. The note with it: cited from earlier work; for EC50: DAT releasing agent.
The subject of assay [4] is DAT. The note with it: binding at DAT; cited from earlier work.

human dopamine transporter (hDAT), sequence (Q01959 whole entry, the tested form may be a part): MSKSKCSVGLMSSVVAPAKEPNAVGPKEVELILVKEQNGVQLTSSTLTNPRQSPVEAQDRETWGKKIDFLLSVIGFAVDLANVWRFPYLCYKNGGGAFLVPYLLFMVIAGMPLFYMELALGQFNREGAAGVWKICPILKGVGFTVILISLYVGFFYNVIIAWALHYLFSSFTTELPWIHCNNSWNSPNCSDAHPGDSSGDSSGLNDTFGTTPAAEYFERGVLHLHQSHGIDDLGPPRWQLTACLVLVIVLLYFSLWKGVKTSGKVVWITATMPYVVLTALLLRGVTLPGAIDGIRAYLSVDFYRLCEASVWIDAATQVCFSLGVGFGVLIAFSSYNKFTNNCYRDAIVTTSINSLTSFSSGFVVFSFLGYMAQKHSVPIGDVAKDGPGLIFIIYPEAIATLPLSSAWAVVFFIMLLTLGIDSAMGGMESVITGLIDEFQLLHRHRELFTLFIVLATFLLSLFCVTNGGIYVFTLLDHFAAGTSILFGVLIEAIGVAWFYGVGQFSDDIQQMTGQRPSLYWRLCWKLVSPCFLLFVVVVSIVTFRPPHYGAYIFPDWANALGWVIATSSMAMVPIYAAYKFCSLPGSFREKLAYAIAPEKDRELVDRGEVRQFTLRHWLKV

The IC50 is the point on the concentration scale where inhibition reaches its midpoint. A low value points to inhibition by little substance. On to `CCCCC(C(=O)c1ccc(Br)cc1)N1CCCC1.Cl` (stereo not drawn) [4-Br α-PHP (8), 1-(4-Bromophenyl)-2-(pyrrolidin-1-yl)hexanone Hydrochloride], for which, in assay [1], the “DAT Selectivity” value was 28 fold. Besides, the IC50 in assay [1] amounted to 127 nM; in assay [2], 3.61 µM.
Usually EC50 stands for the midpoint of the concentration-response curve. In the case of `CNC(C)C(=O)c1ccccc1` (centres unmarked) [Compound 10, methcathinone], the EC50 in the assay with DAT [3] is 13.5 nM.
On to `CCCCC(C(=O)c1ccc(C)cc1)N1CCCC1.Cl` (stereo not drawn) [4-CH3 α-PHP (4)], for which the “DAT Selectivity” value in assay [1] was 83 fold.
For the molecule `CCCCC(C(=O)c1ccc(C(F)(F)F)cc1)N1CCCC1.Cl` (stereo not drawn) [4-CF3 α-PHP (9), 1-(4-Trifluoromethylphenyl)-2-pyrrolidin-1-yl)hexanone Hydrochloride], the IC50 in assay [1] came to 7500 nM; in assay [2] it was 5.79 µM.
With `CCCCC(C(=O)c1ccc(CC)cc1)N1CCCC1.Cl` (stereo not drawn) [4-CH2CH3 α-PHP (6), 1-(4-Ethylphenyl)-2-(pyrrolidin-1-yl)hexanone Hydrochloride], in assay [1], the “DAT Selectivity” value turned out to be 40 fold and the IC50 stood at 247 nM. In assay [2], this molecule yielded an IC50 of 9.83 µM.
With `CNC(C)C(=O)c1ccc(OC)cc1` (centres unmarked) [4-OCH3 10], the “fold lower potency as a releasing agent than its parent, 10” value in the assay with DAT [3] (DAT release) is given as 40 fold. Besides, in the assay with DAT [3] (releasing agent), the “SERT versus DAT selectivity” value is given as 4 fold.
For the molecule `CCCCC(C(=O)c1ccc(C)cc1)N1CCCC1.Cl` (stereo not drawn) [4-CH3 α-PHP (4), 1-(4-Methylphenyl)-2-pyrrolidin-1-yl)hexanone Hydrochloride], the IC50 in assay [1] came to 124 nM; in assay [2], 10.2 µM.
With `CCCCC(C(=O)c1ccc(C(F)(F)F)cc1)N1CCCC1.Cl` (stereo not drawn) [4-CF3 α-PHP (9)], the “DAT Selectivity” value in assay [1] came to 0.8 fold.
As for `CCCC(C(=O)c1ccc(C(F)(F)F)cc1)N1CCCC1` (centres unmarked) [4-CF3 analogue of 2], the “fold lower affinity at DAT than 2” value in the assay on DAT [4] is more than 300 fold.
Take `CNC(C)C(=O)c1ccc(C(F)(F)F)cc1` (centres unmarked) [4-CF3 10, 4-CF3 methcathinone]: the EC50 with DAT [3] was 2710 nM.
As for `CCCCC(C(=O)c1ccc(Cl)cc1)N1CCCC1.Cl` (stereo not drawn) [4-Cl α-PHP (7), 1-(4-Chlorophenyl)-2-(pyrrolidin-1-yl)hexanone Hydrochloride], in assay [1], the “DAT Selectivity” value worked out at 55 fold and the IC50 worked out at 184 nM. For the same molecule, in assay [2], it took 10.1 µM to reach half-maximal inhibition (IC50).
The matching figures for `CCCCC(C(=O)c1ccc(OC)cc1)N1CCCC1.Cl` (stereo not drawn) [4-OCH3 α-PHP (5), 1-(4-Methoxyphenyl)-2-(pyrrolidin-1-yl)hexanone Hydrochloride]: 200 fold, 75 nM and 15.2 µM.
As for `CCCCC(C(=O)c1ccccc1)N1CCCC1` (stereo not drawn) [α-PHP (1), 1-phenyl-2-(pyrrolidin-1-yl)hexanone], in assay [1], the “DAT Selectivity” value is recorded as more than 300 fold and the IC50 amounted to 97 nM. In assay [2], this molecule came in with an IC50 of more than 30 µM.
